Measured values reported in ChEMBL document CHEMBL5724801, “EUbOPEN Chemogenomics Library - Multiplex” (2024).
Values joined by “and” are separate entries in the source; they are usually repeats but may differ in a detail not shown here. Equal values may be shown once.

Tested on: HEK-293T
Experiment: Multiplex assay against HEK293T
Format: toxicity, cell-based
Details: human
Procedure, shortened: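 Tubulin, mitochondrial-mass and membrane-permeability phenotypes are per cents of healthy-nucleus cells. Cells were gated by CellPathfinder machine learning into Hoechst high-intensity objects or normal cells, normal cells into healthy, pyknosed or fragmented nuclei, and pyknosed cells into mitotic or apoptotic. Before that, live cells stained at seeding with Hoechst33342, BioTracker Green Microtubule Cytoskeleton Dye, MitoTracker Red and Annexin V Alexa Fluor 680 were imaged on a CQ1 microscope at 37°C and 5% CO2 after compound addition.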

[1] = 12 h, 1 µM, compound concentration 1 uM
[2] = 12 h, 10 µM, compound concentration 10 uM
[3] = 24 h, 1 µM, compound concentration 1 uM
[4] = 24 h, 10 µM, compound concentration 10 uM
[5] = 48 h, 1 µM, compound concentration 1 uM
[6] = 48 h, 10 µM, compound concentration 10 uM

## O=C1NC(NC23CC4CC(CC(C4)C2)C3)=N/C1=C\c1ccc2ncsc2c1
[1]
  Population Apoptotic (%): 29.13% and 49.03%
  Population Fragmented Nuclei (%): 8.91% and 6.01%
  Population Hoechst High Intensity Objects (%): 6.05% and 0.54%
  Population Membrane Permeable-Phenotype (%): 1.75% and 0%
  Population Mitochondria Different-Phenotype (%): 15.79% and 5.88%
  Population Mitotic Cells (%): 70.87% and 50.97%
  Population Normal (%): 93.95% and 99.46%
  Population Pyknosed Nuclei (%): 62.87% and 84.7%
  Population Tubulin-Different-Phenotype (%): 17.54% and 23.53%
  Total Cell Count: 215 and 184
[2]
  Population Apoptotic (%): 29.21% and 56.72%
  Population Fragmented Nuclei (%): 84.08% and 93.38%
  Population Healthy Nuclei (%): 3.91% and 2.86%
  Population Hoechst High Intensity Objects (%): 21.42% and 7.86%
  Population Membrane Permeable-Phenotype (%): 0%
  Population Mitochondria Different-Phenotype (%): 0%
  Population Mitotic Cells (%): 70.79% and 43.28%
  Population Normal (%): 78.58% and 92.14%
  Population Pyknosed Nuclei (%): 12.01% and 3.76%
  Population Tubulin-Different-Phenotype (%): 0%
  Total Cell Count: 943 and 1934
[3]
  Population Apoptotic (%): 59.35% and 52.46%
  Population Fragmented Nuclei (%): 10.75% and 5.21%
  Population Healthy Nuclei (%): 23.12% and 8.06%
  Population Hoechst High Intensity Objects (%): 4.62% and 0%
  Population Membrane Permeable-Phenotype (%): 6.98% and 5.88%
  Population Mitochondria Different-Phenotype (%): 4.65% and 0%
  Population Mitotic Cells (%): 40.65% and 47.54%
  Population Normal (%): 95.38% and 100%
  Population Pyknosed Nuclei (%): 66.13% and 86.73%
  Population Tubulin-Different-Phenotype (%): 16.28% and 11.76%
  Total Cell Count: 195 and 211
[4]
  Population Apoptotic (%): 30% and 40.21%
  Population Fragmented Nuclei (%): 85.18% and 91.28%
  Population Healthy Nuclei (%): 4.04% and 1.95%
  Population Hoechst High Intensity Objects (%): 21.4% and 9.41%
  Population Membrane Permeable-Phenotype (%): 3.33% and 0%
  Population Mitochondria Different-Phenotype (%): 0%
  Population Mitotic Cells (%): 70% and 59.79%
  Population Normal (%): 78.6% and 90.59%
  Population Pyknosed Nuclei (%): 10.78% and 6.76%
  Population Tubulin-Different-Phenotype (%): 0% and 3.57%
  Total Cell Count: 944 and 1583
[5]
  Population Apoptotic (%): 47.65% and 48.67%
  Population Fragmented Nuclei (%): 14.23% and 10.83%
  Population Healthy Nuclei (%): 14.64% and 17.2%
  Population Hoechst High Intensity Objects (%): 2.85% and 0.63%
  Population Membrane Permeable-Phenotype (%): 0% and 3.7%
  Population Mitochondria Different-Phenotype (%): 40% and 33.33%
  Population Mitotic Cells (%): 52.35% and 51.33%
  Population Normal (%): 97.15% and 99.37%
  Population Pyknosed Nuclei (%): 71.13% and 71.97%
  Population Tubulin-Different-Phenotype (%): 25.71% and 48.15%
  Total Cell Count: 246 and 158
[6]
  Population Apoptotic (%): 35.64% and 60.49%
  Population Fragmented Nuclei (%): 84.47% and 93.33%
  Population Healthy Nuclei (%): 3.18% and 1.42%
  Population Hoechst High Intensity Objects (%): 23.26% and 9.23%
  Population Membrane Permeable-Phenotype (%): 0%
  Population Mitochondria Different-Phenotype (%): 0%
  Population Mitotic Cells (%): 64.36% and 39.51%
  Population Normal (%): 76.74% and 90.77%
  Population Pyknosed Nuclei (%): 12.35% and 5.25%
  Population Tubulin-Different-Phenotype (%): 0%
  Total Cell Count: 1066 and 1701

## COc1ccc(CC(=O)NC(N/C(=N/C#N)Nc2cccc3ncccc23)C(C)(C)C)cc1OC (stereo not given)
[1]
  Population Apoptotic (%): 11.97% and 9.68%
  Population Fragmented Nuclei (%): 1.67% and 3.75%
  Population Hoechst High Intensity Objects (%): 0%
  Population Membrane Permeable-Phenotype (%): 0.47% and 3.33%
  Population Mitochondria Different-Phenotype (%): 42.45% and 26.67%
  Population Mitotic Cells (%): 88.03% and 90.32%
  Population Normal (%): 100%
  Population Pyknosed Nuclei (%): 39.44% and 77.5%
  Total Cell Count: 360 and 160
[2]
  Population Apoptotic (%): 8.97% and 14.85%
  Population Fragmented Nuclei (%): 3.73% and 3.91%
  Population Healthy Nuclei (%): 51.24% and 17.19%
  Population Hoechst High Intensity Objects (%): 0.31% and 0%
  Population Membrane Permeable-Phenotype (%): 0.61% and 9.09%
  Population Mitochondria Different-Phenotype (%): 26.67% and 22.73%
  Population Mitotic Cells (%): 91.03% and 85.15%
  Population Normal (%): 99.69% and 100%
  Population Pyknosed Nuclei (%): 45.03% and 78.91%
  Total Cell Count: 323 and 128
[3]
  Population Apoptotic (%): 11.48% and 16.07%
  Population Fragmented Nuclei (%): 1.83% and 3.87%
  Population Healthy Nuclei (%): 75.87% and 34.25%
  Population Hoechst High Intensity Objects (%): 0.36% and 0%
  Population Membrane Permeable-Phenotype (%): 1.45% and 0%
  Population Mitochondria Different-Phenotype (%): 14.46% and 11.29%
  Population Mitotic Cells (%): 88.52% and 83.93%
  Population Normal (%): 99.64% and 100%
  Population Pyknosed Nuclei (%): 22.3% and 61.88%
  Population Tubulin-Different-Phenotype (%): 13.49% and 12.9%
[4]
  Population Apoptotic (%): 21.15% and 27.45%
  Population Fragmented Nuclei (%): 2.03% and 2.01%
  Population Healthy Nuclei (%): 74.55% and 29.53%
  Population Hoechst High Intensity Objects (%): 0.22% and 0%
  Population Membrane Permeable-Phenotype (%): 0.91% and 2.27%
  Population Mitochondria Different-Phenotype (%): 18.73% and 22.73%
  Population Mitotic Cells (%): 78.85% and 72.55%
  Population Normal (%): 99.78% and 100%
  Population Pyknosed Nuclei (%): 23.42% and 68.46%
  Population Tubulin-Different-Phenotype (%): 20.54% and 18.18%
  Total Cell Count: 445 and 149
[5]
  Population Apoptotic (%): 8.22% and 21.13%
  Population Fragmented Nuclei (%): 2.43% and 3.09%
  Population Healthy Nuclei (%): 87.12% and 60.31%
  Population Hoechst High Intensity Objects (%): 0.07% and 0%
  Population Membrane Permeable-Phenotype (%): 5.75% and 0%
  Population Mitochondria Different-Phenotype (%): 13.8% and 32.48%
  Population Mitotic Cells (%): 91.78% and 78.87%
  Population Normal (%): 99.93% and 100%
[6]
  Population Fragmented Nuclei (%): 2.78% and 2.07%
  Population Healthy Nuclei (%): 86.6% and 61.14%
  Population Hoechst High Intensity Objects (%): 0.1% and 0%
  Population Membrane Permeable-Phenotype (%): 4.76% and 3.39%
  Population Mitochondria Different-Phenotype (%): 22.86% and 38.98%
  Population Mitotic Cells (%): 93.2% and 77.46%
  Population Normal (%): 99.9% and 100%
